Data reported in PubChem BioAssay AID504933 (The Scripps Research Institute Molecular Screening Center, 2011).

Molecular target: Nuclear receptor subfamily 5 group A member 2 (Homo sapiens) (UniProt O00482)
Assay: inhibition of LRH1-driven StAR promoter reporter, late-stage follow-up, LRH-1 inverse agonist project, cell-based, luminescence, assay provider, powder samples (AID 504933)
Conditions: HEK293T LRH1 + StAR-luciferase reporter, 20 h
How it was run: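 system = HEK293T with LRH1 plus StAR luciferase reporter | times = 24 h bulk transfection before re-plating, then 20 h compound exposure | benchmarks = DMSO vehicle-treated wells as normalisation reference | compound = Nine-point dilution series topping at 10 µM, plus single 10 µM test | detection = luciferase reporter luminescence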

Nuclear receptor subfamily 5 group A member 2 (Homo sapiens), sequence (O00482 whole entry, looked up): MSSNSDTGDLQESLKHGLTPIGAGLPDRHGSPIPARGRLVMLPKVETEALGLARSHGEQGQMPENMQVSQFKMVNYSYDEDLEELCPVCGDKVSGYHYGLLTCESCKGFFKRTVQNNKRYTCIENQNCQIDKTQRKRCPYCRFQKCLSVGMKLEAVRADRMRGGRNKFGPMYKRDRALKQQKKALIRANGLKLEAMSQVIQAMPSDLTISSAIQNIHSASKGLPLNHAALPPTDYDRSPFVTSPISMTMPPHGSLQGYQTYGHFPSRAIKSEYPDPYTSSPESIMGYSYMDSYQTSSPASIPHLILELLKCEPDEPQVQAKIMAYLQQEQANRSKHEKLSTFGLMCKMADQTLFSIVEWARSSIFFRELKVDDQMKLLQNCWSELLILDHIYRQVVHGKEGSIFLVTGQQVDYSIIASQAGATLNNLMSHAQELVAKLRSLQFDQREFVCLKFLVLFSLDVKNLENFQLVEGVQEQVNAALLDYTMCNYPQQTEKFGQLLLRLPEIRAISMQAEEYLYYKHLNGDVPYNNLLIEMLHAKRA

IC50	SMILES
2050 nM	O=c1cc(N2CCN(c3cccc(Cl)c3)CC2)[nH]c(=O)n1C1CCCCC1
2120 nM	O=c1cc(N2CCN(c3cccc(C(F)(F)F)c3)CC2)[nH]c(=O)n1C1CCCCC1
